ChEMBL document CHEMBL1133118 (J Med Chem, 2000)
Blank lines part the entries; values can stand above or below the compound they belong to.

Key:
Adenosine receptor A2b [1] = molecular target: T1, Adenosine receptor A2b (Homo sapiens, UniProt P29275); test: Displacement of [3H]DPCPX from Adenosine A2b receptor expressed in HEK-293 cells; range 81-101
T1 sequence (P29275 whole entry): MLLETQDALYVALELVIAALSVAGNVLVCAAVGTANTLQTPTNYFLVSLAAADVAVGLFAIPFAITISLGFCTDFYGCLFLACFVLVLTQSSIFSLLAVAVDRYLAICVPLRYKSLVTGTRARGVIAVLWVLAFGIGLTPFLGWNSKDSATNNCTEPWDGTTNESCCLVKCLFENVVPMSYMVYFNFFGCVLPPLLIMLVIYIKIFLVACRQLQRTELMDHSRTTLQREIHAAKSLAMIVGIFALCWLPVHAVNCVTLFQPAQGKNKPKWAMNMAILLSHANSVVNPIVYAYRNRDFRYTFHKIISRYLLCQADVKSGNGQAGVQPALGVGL

[2] = molecular target: Adenosine receptors; A1 & A3 (Homo sapiens) (UniProt P30542+P0DMS8); test: Ratio of binding affinity of human A1 receptor to that of human A3 receptor; assay type: protein assay
Summary of the method: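 Ki ratio from displacement in CHO membranes, 6–8 concentrations, n=3-6, filtration counting. A1: 1 nM [3H]DPCPX, 50 μg protein, 120 min at 25 °C, nonspecific with 10 μM CHA. A3: 1 nM [3H]MRE3008-F20, 50 μg protein, Tris/10 mM MgCl2 pH 7.4, 120 min at 4 °C, nonspecific with 1 μM MRE3008-F20.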

[3] = molecular target: Adenosine receptors; A2b & A3 (Homo sapiens) (UniProt P29275+P0DMS8); test: Ratio of binding affinity of human A2B receptor to that of human A3 receptor; assay type: protein assay
Summary of the method: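 Ki ratio, n=3-6, 6–8 concentrations. A2B in HEK-293 membranes (20 μg): 40 nM [3H]DPCPX, 50 mM Tris HCl, 10 mM MgCl2, 1 mM EDTA, 0.1 mM benzamidine pH 7.4, 2 IU/mL adenosine deaminase, 60 min at 25 °C, nonspecific with 100 μM NECA. A3 in CHO membranes (50 μg): 1 nM [3H]MRE3008-F20, 120 min at 4 °C.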

[4] = molecular target: T2, Adenosine receptor A3 (Homo sapiens) (UniProt P0DMS8); test: Percentage of blockade by 1 uM of the inhibition by 100 nM IB-MECA-inhibited cAMP accumulation in CHO cells expressing human adenosine A3 receptor.; assay type: functional, cell-based
T2 sequence (whole entry): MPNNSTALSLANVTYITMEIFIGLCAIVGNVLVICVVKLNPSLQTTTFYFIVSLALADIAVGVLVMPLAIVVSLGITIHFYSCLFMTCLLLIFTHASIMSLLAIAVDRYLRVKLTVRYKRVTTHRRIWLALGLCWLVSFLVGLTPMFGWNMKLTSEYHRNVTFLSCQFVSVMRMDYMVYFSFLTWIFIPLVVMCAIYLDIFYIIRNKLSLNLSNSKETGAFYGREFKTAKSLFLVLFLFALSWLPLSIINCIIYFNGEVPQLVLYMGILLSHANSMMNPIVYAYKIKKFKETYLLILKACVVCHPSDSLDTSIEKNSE
Summary of the method: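 CHO cells stably expressing human A3 receptor; membranes in 50 mM Tris HCl, 10 mM MgCl2, 1 mM EDTA pH 7.4 with 5 μM GTP, 0.5 mM […] and 2.0 IU/mL adenosine deaminase. Preincubated 10 min at 37 °C, then IB-MECA (100 nM) and/or antagonist with 1 mM ATP and 10 μM forskolin for 10 min. Boiled 2 min. cAMP read by [3H]cAMP competition with adrenal binding protein.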

Adenosine receptor A3 [5] = molecular target: T3, Adenosine receptor A3 (Homo sapiens, UniProt P0DMS8); test: Displacement of [3H]MRE3008-F20 from human adenosine A3 receptor expressed in CHO cells; range 7.2-8.9; assay type: cell-based
T3 sequence (P0DMS8 whole entry): T2 sequence (whole entry)

[6] = molecular target: T2, Adenosine receptor A3 (Homo sapiens); conditions: CHO, 1 uM
Adenosine receptor A1 [7] = molecular target: T4, Adenosine receptor A1 (Homo sapiens, UniProt P30542); test: Displacement of [3H]DPCPX from human adenosine A1 receptor expressed in CHO cells; range 269-326; assay type: cell-based
T4 sequence (P30542 whole entry): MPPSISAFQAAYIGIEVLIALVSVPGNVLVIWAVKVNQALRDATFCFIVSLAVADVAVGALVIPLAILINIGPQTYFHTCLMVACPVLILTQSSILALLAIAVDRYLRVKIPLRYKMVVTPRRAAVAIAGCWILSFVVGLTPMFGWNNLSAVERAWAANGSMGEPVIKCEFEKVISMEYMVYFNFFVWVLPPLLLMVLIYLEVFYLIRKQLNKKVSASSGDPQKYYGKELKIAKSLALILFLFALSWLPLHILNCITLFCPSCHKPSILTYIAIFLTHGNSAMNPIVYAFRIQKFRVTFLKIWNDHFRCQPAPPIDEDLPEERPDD

Adenosine receptor A3 [8] = molecular target: T3, Adenosine receptor A3; test: Inhibition of cAMP accumulation in CHO cells expressing human adenosine A3 receptor; range 2.9-6.0; assay type: functional, cell-based
Adenosine receptor A2b [9] = molecular target: T1, Adenosine receptor A2b; test: Displacement of [3H]DPCPX from Adenosine A2b receptor expressed in […]; range 260-352; assay type: cell-based
Adenosine receptor A3 [10] = molecular target: T3, Adenosine receptor A3; test: Displacement of [3H]MRE3008-F20 from human adenosine A3 receptor expressed in CHO cells; range 0.27-0.34; assay type: cell-based
Adenosine receptor A2a [11] = molecular target: T5, Adenosine receptor A2a (Homo sapiens, UniProt P29274); test: Displacement of [3H]-SCH- 58261 from human adenosine A2A receptor expressed in CHO cells; range 65-92; assay type: cell-based
Summary of the method: (§1)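 Membranes from CHO cells stably expressing human A2A receptor, grown in DMEM/F12 without nucleosides, resuspended in 50 mM Tris HCl, 10 mM MgCl2, pH 7.4; 50 μg protein/assay. Competition with [3H]SCH 58261 at 6–8 or more compound concentrations, 60 min at 25 °C; nonspecific binding with 50 μM NECA. Filtration on GF/B filters, scintillation counting; n=3-6.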

Adenosine receptor A2b [12] = molecular target: T1, Adenosine receptor A2b; test: Displacement of [3H]DPCPX from Adenosine A2b receptor expressed in HEK-293 cells; range 3828-4817
Adenosine receptor A3 [13] = molecular target: T3, Adenosine receptor A3; test: Displacement of [3H]MRE3008-F20 from human adenosine A3 receptor expressed in CHO cells; range 3228-3614; assay type: cell-based
Adenosine receptor A2a [14] = molecular target: T5, Adenosine receptor A2a; test: Displacement of [3H]-SCH- 58261 from human adenosine A2A receptor expressed in CHO cells; range 730-1100; assay type: cell-based
Adenosine receptor A1 [15] = molecular target: T4, Adenosine receptor A1; test: Displacement of [3H]DPCPX from human adenosine A1 receptor expressed in CHO cells; range 267-453; assay type: cell-based
Adenosine receptor A2a [16] = molecular target: T5, Adenosine receptor A2a; test: Displacement of [3H]-SCH- 58261 from human adenosine A2A receptor expressed in CHO cells; range 880-1160; assay type: cell-based
Summary of the method: as §1

Adenosine receptor A2b [17] = molecular target: T1, Adenosine receptor A2b; test: Displacement of [3H]-DPCPX from Adenosine A2b receptor expressed in […]; range 719-895; assay type: cell-based
Adenosine receptor A3 [18] = molecular target: T3, Adenosine receptor A3; test: Displacement of [3H]MRE3008-F20 from human adenosine A3 receptor expressed in CHO cells; range 33-48; assay type: cell-based
[19] = molecular target: T2, Adenosine receptor A3 (Homo sapiens); conditions: CHO, 1 uM; remark: listed apart in the source
Adenosine receptor A2b [20] = molecular target: T1, Adenosine receptor A2b; test: Displacement of [3H]-DPCPX from Adenosine A2b receptor expressed in CHO cells; range 50-63; assay type: cell-based; conditions: in the assay text read “HEK-293 cells” for “CHO cells”
Summary of the method: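 Human recombinant A2B receptor was expressed in HEK-293 cell membranes (20 μg protein). Incubated with 40 nM [3H]DPCPX in 50 mM Tris HCl, 10 mM MgCl2, 1 mM EDTA, 0.1 mM benzamidine, pH 7.4, with 2 IU/mL adenosine deaminase, at least 6–8 test concentrations, 60 min, 25 °C. Nonspecific binding was taken with 100 μM NECA; n=3-6.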

Adenosine receptor A3 [21] = molecular target: T3, Adenosine receptor A3; test: Inhibition of cAMP accumulation in CHO cells expressing human adenosine A3 receptor; range 4.0-7.5; assay type: functional, cell-based
Adenosine receptor A3 [22] = molecular target: T3, Adenosine receptor A3; test: Displacement of [3H]MRE3008-F20 from human adenosine A3 receptor expressed in CHO cells; range 0.85-0.98; assay type: cell-based
Adenosine receptor A3 [23] = molecular target: T3, Adenosine receptor A3; test: Inhibition of cAMP accumulation in CHO cells expressing human adenosine A3 receptor; range 2.8-8.1; assay type: functional, cell-based
Adenosine receptor A3 [24] = molecular target: T3, Adenosine receptor A3; test: biochemical
Adenosine receptor A2b [25] = molecular target: T1, Adenosine receptor A2b; test: Displacement of [3H]DPCPX from Adenosine A2b receptor expressed in […]; range 157-268; assay type: cell-based
[26] = molecular target: T2, Adenosine receptor A3 (Homo sapiens); conditions: CHO, 1 uM; remark: listed apart in the source
Adenosine receptor A2a [27] = molecular target: T5, Adenosine receptor A2a; test: Displacement of [3H]-SCH- 58261 from human adenosine A2A receptor expressed in CHO cells; range 1024-1396; assay type: cell-based
Adenosine receptor A1 [28] = molecular target: T4, Adenosine receptor A1; test: Displacement of [3H]DPCPX from human adenosine A1 receptor expressed in CHO cells; range 323-378; assay type: cell-based

T5 sequence (P29274 whole entry): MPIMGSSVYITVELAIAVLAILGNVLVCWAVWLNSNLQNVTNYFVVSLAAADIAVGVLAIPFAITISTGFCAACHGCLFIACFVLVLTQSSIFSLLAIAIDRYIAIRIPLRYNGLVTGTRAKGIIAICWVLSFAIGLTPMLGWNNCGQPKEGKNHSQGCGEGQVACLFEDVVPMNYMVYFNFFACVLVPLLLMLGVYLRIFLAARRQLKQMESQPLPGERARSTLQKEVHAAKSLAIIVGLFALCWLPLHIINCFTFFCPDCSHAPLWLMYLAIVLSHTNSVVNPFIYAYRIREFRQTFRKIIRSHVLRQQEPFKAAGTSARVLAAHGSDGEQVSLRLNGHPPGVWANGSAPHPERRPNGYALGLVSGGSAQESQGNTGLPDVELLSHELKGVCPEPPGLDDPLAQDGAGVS

Ki (Adenosine receptor A2b [1]): 90 nM | Ratio [2]: 6.3 | Ratio [3]: 11.2 | inhibition [4]: 58% | Ki (Adenosine receptor A3 [5]): 8 nM
Structure (SMILES): O=C(Nc1cccc(Cl)c1)Nc1nc2nn(CCc3ccccc3)cc2c2nc(-c3ccco3)nn12

inhibition [19]: 80% | Ki (Adenosine receptor A2b [20]): 57 nM | Ratio [2]: 33 | Ratio [3]: 62.6 | IC50 (Adenosine receptor A3 [21]): 5.5 nM | Ki (Adenosine receptor A3 [22]): 0.9 nM
Structure (SMILES): CCCn1cc2c(nc(NC(=O)Nc3cccc(Cl)c3)n3nc(-c4ccco4)nc23)n1

IC50 (Adenosine receptor A3 [23]): 4.8 nM | Ki (Adenosine receptor A3 [24]): 0.4 nM | Ratio [2]: 875 | Ratio [3]: 512 | Ki (Adenosine receptor A2b [25]): 205 nM | inhibition [26]: 92% | Ki (Adenosine receptor A2a [27]): 1200 nM | Ki (Adenosine receptor A1 [28]): 350 nM
Structure (SMILES): Cn1cc2c(nc(NC(=O)Nc3cccc(Cl)c3)n3nc(-c4ccco4)nc23)n1

Second part, the compound before the results:

Structure (SMILES): CCCCn1cc2c(nc(NC(=O)Nc3ccc(OC)cc3)n3nc(-c4ccco4)nc23)n1
Ratio [2]: 925 | inhibition [6]: 93% | Ki (Adenosine receptor A1 [7]): 296 nM | Ratio [3]: 946 | IC50 (Adenosine receptor A3 [8]): 4.1 nM | Ki (Adenosine receptor A2b [9]): 303 nM | Ki (Adenosine receptor A3 [10]): 0.32 nM | Ki (Adenosine receptor A2a [11]): 80 nM

Structure (SMILES): Nc1nc2nn(CCc3cccc4ccccc34)cc2c2nc(-c3ccco3)nn12
Ratio [2]: 0.1 | Ki (Adenosine receptor A2b [12]): 4290 nM | Ratio [3]: 1.26 | inhibition [4]: 4% | Ki (Adenosine receptor A3 [13]): 3420 nM | Ki (Adenosine receptor A2a [14]): 896 nM | Ki (Adenosine receptor A1 [15]): 348 nM

Structure (SMILES): COc1ccc(NC(=O)Nc2nc3nn(CCCc4ccccc4)cc3c3nc(-c4ccco4)nn23)cc1
Ratio [2]: 6.27 | Ratio [3]: 20 | inhibition [4]: 49% | Ki (Adenosine receptor A2a [16]): 1010 nM | Ki (Adenosine receptor A2b [17]): 802 nM | Ki (Adenosine receptor A3 [18]): 40 nM
